Experimental data published in ChEMBL document CHEMBL1123902, “Synthesis and antiinflammatory and analgesic activity of 5-aroyl-1,2-dihydro-3H-pyrrolo[1,2-a]pyrrole-1-carboxylic acids. The 6-substituted compounds” (1987).

Tests used:
Type in all cases: functional
Rattus norvegicus [1] = species: Rattus norvegicus; assay: Antiinflammatory activity was determined by inhibition of adjuvant-induced arthritis in rats with respect to naproxen
Mus musculus = species: Mus musculus; assay: Analgesic activity in mice by phenyl quinone-induced writhing assay with respect to aspirin.
Outline: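 Phenylquinone-induced writhing in mice; potency expressed as ED50 with 95% confidence limits, relative to aspirin as reference; number of mice recorded per test.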

Rattus norvegicus [2] = species: Rattus norvegicus; assay: Gastrointestinal erosive activity was determined by 7-day chronic assay in rats; conditions: 168 h, read-out: MED
Outline: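 Chronic 7-day gastrointestinal erosion assay in rats; read-out is the minimum dose producing erosion (MED).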

Rattus norvegicus [3] = assay: Antiinflammatory activity was determined by inhibition of carrageenan-induced edema in rat paw with respect to phenylbutazone
Outline: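 Carrageenan-induced rat paw edema; potency expressed as ED30 relative to phenylbutazone as reference; number of rats recorded.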

Rattus norvegicus [4] = species: Rattus norvegicus; assay: Antiinflammatory activity was determined by inhibition of cotton pellet granuloma in rats with respcet to Indomethacin
[5] = Ratio of MED GI erosion to ED30 for carrageenan rat paw was determined
Outline: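 Therapeutic ratio calculated as the minimum erosive dose from the 7-day rat gastrointestinal erosion assay divided by the ED30 from the carrageenan rat paw edema assay.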

Rattus norvegicus [6] = species: Rattus norvegicus; assay: Antiinflammatory activity was determined to inhibit cotton pellet granuloma in rats with respcet to Indomethacin
Rattus norvegicus [7] = species: Rattus norvegicus; assay: Antiinflammatory activity was determined to inhibit adjuvant-induced arthritis in rats with respect to naproxen
Rattus norvegicus [8] = species: Rattus norvegicus; assay: Antiinflammatory activity was determined by inhibition of cotton pellet granuloma in rats with respect to Indomethacin

Row | SMILES | relative potency (Rattus norvegicus [1]) | relative potency (Mus musculus) | minimal effective dose (Rattus norvegicus [2]) [mg/kg] | relative potency (Rattus norvegicus [3]) | relative potency (Rattus norvegicus [4]) | Therapeutic index [5] | relative potency (Rattus norvegicus [6]) | relative potency (Rattus norvegicus [7]) | ED30 (Rattus norvegicus [3]) [mg/kg] | relative potency (Rattus norvegicus [8])
1 | Cc1ccc(C(=O)c2c(Cl)cc3n2CCC3C(=O)O)cc1 (stereo not given) | 11 | 158 | 5 | 32 | 0.2 | 11 | – | – | – | –
2 | COc1ccc2cc([C@H](C)C(=O)O)ccc2c1 [NAPROXEN] | – | 7 | 30 | 11 | – | 22 | 0.2 | 1 | – | –
3 | CSc1ccc(C(=O)c2c(Cl)cc3n2CCC3C(=O)O)cc1 (stereo not given) | – | 100 | – | 68 | – | – | – | – | – | –
4 | COCCc1cc2n(c1C(=O)c1ccc(Cl)cc1)CCC2C(=O)O (stereo not given) | – | 5 | – | – | – | – | – | – | < 0.3 | –
5 | Cc1ccc(C(=O)c2c(C)cc3n2CCC3C(=O)O)cc1 (stereo not given) | 3 | 250 | 2.5 | 43 | 0.7 | 7 | – | – | – | –
6 | Cc1cc2n(c1C(=O)c1ccc(Cl)cc1)CCC2C(=O)O (stereo not given) | 3.5 | 167 | 0.6 | 122 | 2 | 5 | – | – | – | –
7 | O=C(c1ccc(F)cc1)c1c(Br)cc2n1CCC2C(=O)O (stereo not given) | – | 120 | – | 96 | – | – | – | – | – | –
8 | CS(=O)(=O)c1ccc(C(=O)c2c(Cl)cc3n2CCC3C(=O)O)cc1 (stereo not given) | – | ≤ 0.8 | – | < 1 | – | – | – | – | – | –
9 | Cc1cc2n(c1C(=O)c1ccc(F)cc1)CCC2C(=O)O (stereo not given) | 3 | 302 | 1.2 | 103 | 1 | 12 | – | – | – | –
10 | COc1ccc2c(c1)c(CC(=O)O)c(C)n2C(=O)c1ccc(Cl)cc1 [INDOMETHACIN] | – | 60 | – | 16 | – | – | 1 | 7 | – | –
11 | COc1ccc(C(=O)c2c(Cl)cc3n2CCC3C(=O)O)cc1 (stereo not given) | 4 | 201 | ~1.3 | 55 | 0.7 | 5 | – | – | – | –
12 | Cc1cc2n(c1C(=O)c1ccccc1)CCC2C(=O)O (stereo not given) | 1 | 250 | 1.7 | 43 | – | 5 | – | – | – | 1
13 | Cc1cc(CC(=O)O)n(C)c1C(=O)c1ccc(Cl)cc1 [ZOMEPIRAC] | – | 36 | – | 26 | – | 17 | – | – | – | –
14 | O=C(c1ccc(F)cc1)c1c(Cl)cc2n1CCC2C(=O)O (stereo not given) | 13 | 151 | ~0.3 | 139 | 1 | 3 | – | – | – | –
15 | C1CCC(NC2CCCCC2)CC1.Cc1cc2n(c1C(=O)c1ccccc1)CCC2(C)C(=O)O (stereo not given) | – | 40 | – | < 7 | – | – | – | – | – | –
16 | COCCc1cc2n(c1C(=O)c1ccccc1)CCC2C(=O)O (stereo not given) | – | 7.6 | – | – | – | – | – | – | ≤ 0.3 | –
17 | COCCCc1cc2n(c1C(=O)c1ccccc1)CCC2C(=O)O (stereo not given) | – | ≤ 3 | – | < 10 | – | – | – | – | – | –
18 | O=C(c1ccccc1)c1c(Br)cc2n1CCC2C(=O)O (stereo not given) | – | 314 | – | 7.4 | – | – | – | – | – | –
19 | COc1ccc(C(=O)c2c(C)cc3n2CCC3C(=O)O)cc1 (stereo not given) | – | 130 | – | 73 | – | – | – | – | – | –
20 | CCc1cc2n(c1C(=O)c1ccccc1)CCC2C(=O)O (stereo not given) | – | 108 | – | 26 | – | – | – | – | – | –
21 | COCCc1cc2n(c1C(=O)c1ccc(F)cc1)CCC2C(=O)O (stereo not given) | – | 1.1 | – | – | – | – | – | – | ≤ 0.3 | –
22 | CCc1cc2n(c1C(=O)c1ccc(F)cc1)CCC2C(=O)O (stereo not given) | – | 121 | – | 46 | – | – | – | – | – | –
23 | O=C(c1ccccc1)c1c(Cl)cc2n1CCC2C(=O)O (stereo not given) | < 8 | 246 | ~1.7 | 10 | 0.6 | 1 | – | – | – | –
24 | O=C(c1ccc(Cl)cc1)c1c(Cl)cc2n1CCC2C(=O)O (stereo not given) | 40 | 167 | ~0.2 | 88 | 3 | 1 | – | – | – | –
25 | COCCCc1cc2n(c1C(=O)c1ccc(F)cc1)CCC2C(=O)O (stereo not given) | – | ~1 | – | < 3 | – | – | – | – | – | –
26 | COCCCc1cc2n(c1C(=O)c1ccc(Cl)cc1)CCC2C(=O)O (stereo not given) | – | ≥ 1.5 | – | 1.2 | – | – | – | – | – | –
